Experiment [1] has as its system Human immunodeficiency virus 1. Briefly: Antiviral activity against HIV1 isolate 8 infected in human MT4 cells obtained from protease inhibitor-resistant patient harboring protease L10I, I13V, L33F, E34Q, R41K, M46I, I54V, K55R, R57K, Q58E, I62V, L63P, A71V, I72I/T, G73S, V82A, I84V, L90M mutation derived from viral passages with Lopinavir assessed as reduction in viral cytopathogenicity treated 1 hr post infection measured 5 days post …. It is filed as functional. (Damage to the host cells serves as the signal in cytopathic effect assays.)

The subject of experiment [2] is Human immunodeficiency virus 1. Briefly: Antiviral activity against HIV1 pNL4-3 infected in human MT4 cells derived from 9 viral passages with 80 nM A-790742 harboring protease V82V/L and I84V mutation assessed as reduction in viral cytopathogenicity treated 1 hr post infection measured 5 days post infection by MTT assay relative to wild type HIV1 pNL4-3. The format is functional. The essentials: (§1)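 Selection: MT-4 cells infected with parental pNL4-3 or RF (MOI 0.003, 2 h), then passaged under rising selecting drug whenever supernatant p24 (ELISA) exceeded 10 ng/ml. Passage viruses titred by TCID50 (Spearman-Karber). Assay: 10^6 MT-4 cells infected at MOI 0.003 for 1 h, washed, and seeded at 10^4 cells/well with eight serial dilutions, triplicate, 0.5% DMSO final. Day-5 MTT read-out; EC50 fold-change versus parental wild type.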

Experiment [3] deals with Human immunodeficiency virus 1. Briefly: Antiviral activity against HIV1 pNL4-3 infected in human MT4 cells derived from 13 viral passages with 400 nM A-790742 harboring protease V82L, I84V mutation assessed as reduction in viral cytopathogenicity treated 1 hr post infection measured 5 days post infection by MTT assay relative to wild type HIV1 pNL4-3. The format is functional. The essentials: as §1

For experiment [4], the system named is Human immunodeficiency virus 1. Briefly: Antiviral activity against HIV1 pNL4-3 infected in human MT4 cells derived from 21 viral passages with 2000 nM A-790742 harboring protease L23I, L33F, K45I, A71A/V, V77I, V82L, I84V mutation assessed as reduction in viral cytopathogenicity treated 1 hr post infection measured 5 days post infection by MTT assay relative to wild type HIV1 pNL4-3. The format is functional. The essentials:
as §1

For experiment [5], the system named is Human immunodeficiency virus 1. Briefly: Antiviral activity against HIV1 RF infected in human MT4 cells derived from 10 viral passages with 160 nM A-790742 harboring protease A71V, V82G mutation assessed as reduction in viral cytopathogenicity treated 1 hr post infection measured 5 days post infection by MTT assay relative to wild type HIV1 RF. It is filed as functional. The method in brief: as §1

The subject of experiment [6] is Human immunodeficiency virus 1. As to the kind of experiment: Antiviral activity against HIV1 RF infected in human MT4 cells derived from 13 viral passages with 340 nM A-790742 harboring protease M46I, L63P, A71V, V82G mutation assessed as reduction in viral cytopathogenicity treated 1 hr post infection measured 5 days post infection by MTT assay relative to wild type HIV1 RF. The format is functional. The essentials:
as §1

In experiment [7] the test system is Human immunodeficiency virus 1. As to the kind of experiment: Antiviral activity against HIV1 RF infected in human MT4 cells derived from 15 viral passages with 500 nM A-790742 harboring protease M46I, L63P, A71V, V82G mutation assessed as reduction in viral cytopathogenicity treated 1 hr post infection measured 5 days post infection by MTT assay relative to wild type HIV1 RF. It is filed as functional. The method in brief:
as §1

Experiment [8] deals with Human immunodeficiency virus 1. As to the kind of experiment: Antiviral activity against HIV1 P15 infected in human MT4 cells derived from viral passages with A-790742 harboring protease L33L/F, K45I, V82L, and I84V mutation assessed as reduction in viral cytopathogenicity treated 1 hr post infection measured 5 days post infection by MTT assay relative to wild type HIV1 pNL4-3. It is filed as functional. The essentials: (§2)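 For the assay, 10⁶ MT-4 cells were infected at MOI 0.003, washed after 1 h, and plated at 10⁴ cells/well with eight serial compound dilutions in triplicate (0.5% DMSO final). MTT cytopathic read-out at day 5; EC50 from dose-response fitting.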

Experiment [9] deals with Human immunodeficiency virus 1. Briefly: Antiviral activity against HIV1 P21 infected in human MT4 cells derived from viral passages with A-790742 harboring protease L23I, L33F, K45I, A71A/V, V77I, V82L, and I84V mutation assessed as reduction in viral cytopathogenicity treated 1 hr post infection measured 5 days post infection by MTT assay relative to wild type HIV1 pNL4-3. It is filed as functional. The method in brief: as §2

Experiment [10] deals with Human immunodeficiency virus 1. Briefly: Antiviral activity against HIV1 P13 infected in human MT4 cells derived from viral passages with A-790742 harboring protease M46I, L63P, A71V, and V82G mutation assessed as reduction in viral cytopathogenicity treated 1 hr post infection measured 5 days post infection by MTT assay relative to wild type HIV1 RF. It is filed as functional. The method in brief:
as §2

For experiment [11], the system named is Human immunodeficiency virus 1. Briefly: Antiviral activity against HIV1 clone3 infected in HEK293 cells harboring A-790742-selected protease L33F, K45I, V82L, and I84V mutation assessed as reduction in viral replication by luciferase reporter gene assay relative to wild type HIV1 pNL4-3. It is filed as functional. The essentials:
(§3)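 Single-cycle assay: HEK-293 cells were cotransfected with luciferase-reporter HIV-1 protease clones plus a VSV-G expression vector. After 4 h, cells were replated at 2 × 10⁴/well over serial inhibitor dilutions in triplicate. Pseudovirus collected at 48 h infected fresh HEK-293 (10⁴/well). Luciferase read 48 h later gave % inhibition versus untreated and EC50. Fold change against WT pNL4-3-Luc (clones 1-4) or RF-Luc (clone 5) is the mean of three experiments.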
For orientation: Reporter assays use an easily measured gene product as a stand-in for the process of interest.

Experiment [12] has as its system Human immunodeficiency virus 1. As to the kind of experiment: Antiviral activity against HIV1 clone5 infected in HEK293 cells harboring A-790742-selected protease L63P, A71V, and V82G mutation assessed as reduction in viral replication by luciferase reporter gene assay relative to wild type HIV1 RF. It is filed as functional. The essentials:
as §3

Experiment [13] concerns Human immunodeficiency virus 1. Briefly: Antiviral activity against wild-type HIV1 pNL4-3 infected in human MT4 cells assessed as reduction in viral cytopathogenicity treated 1 hr post infection measured 5 days post infection in presence of 50% human serum by MTT assay. It is filed as functional, organism-based. To be noted: Human immunodeficiency virus 1, pNL4-3, MT4.
Experiment [14] deals with Human immunodeficiency virus 1. Briefly: Antiviral activity against HIV1 P25 infected in human MT4 cells harboring protease L10F, G16E, V32I, M46I, I47A, H69Y, I84V, and T91S mutation derived from viral passages with Lopinavir assessed as reduction in viral cytopathogenicity treated 1 hr post infection measured 5 days post infection by MTT assay. The format is functional, organism-based. The following applies: Human immunodeficiency virus 1, P25, MT4. The method in brief: as §2

The subject of experiment [15] is Human immunodeficiency virus 1. Briefly: Antiviral activity against HIV1 isolate 2 infected in human MT4 cells obtained from protease inhibitor-resistant patient harboring protease L10I, I15V, G16E, K20R, E35D, M36I, R41K, I54A, R57K, Q61D, A71V, I72R, V82A, L89I, L90M, Q92K mutation derived from viral passages with Lopinavir assessed as reduction in viral cytopathogenicity treated 1 hr post infection measured 5 days post infection by …. It is filed as functional.

Experiment [16] deals with Human immunodeficiency virus 1. Briefly: Antiviral activity against HIV1 isolate 4 infected in human MT4 cells obtained from protease inhibitor-resistant patient harboring protease N37T, M46I, Q58E, I64V, T74K, V77I, V82F, L90M mutation derived from viral passages with Lopinavir assessed as reduction in viral cytopathogenicity treated 1 hr post infection measured 5 days post infection by MTT assay relative to wild type HIV1 pNL4-3. The format is functional.

The structures appear in SMILES notation.

A word on the EC50: it is the midpoint of the concentration-response curve. In the case of `COC(=O)N[C@H](C(=O)N[C@H](Cc1ccc(-c2ccccn2)cc1)C[C@H](O)[C@H](Cc1ccccc1)NC(=O)[C@@H](N1CCN(Cc2cccc(C(C)(C)O)n2)C1=O)C(C)(C)C)C(C)(C)C`, the “Ratio EC50” value worked out at 4 in experiment [1]; 26.7 in experiment [2]; 133.3 in [3]; 666.7 in [4]; 32 in experiment [5]; 68 in experiment [6]. Besides, the “Ratio EC50” value is given as 100 in [7]; 29 in [8]; greater than 2500 in experiment [9]; 72 in [10]; 23 in experiment [11]; 72 in experiment [12]. The “Ratio EC50” value in [15] is given as 12; in experiment [16] it was 1. The EC50 in [13] stood at 20 nM; in experiment [14] it was 45 nM.

Source of the values: ChEMBL document CHEMBL1255290, “Characterization of a novel human immunodeficiency virus type 1 protease inhibitor, A-790742” (Antimicrob Agents Chemother, 2008).
